From paper PMC2222990 (The Journal of General Physiology, 1999)

Experiments:
[1] = target: T1, bovine rod photoreceptor CNG channel α subunit (Bos taurus, UniProt Q00194); assay: Inside-out patch clamp of rod CNG channels expressed in Xenopus oocytes; format: biochemical; conditions: for effect on cGMP sensitivity (K 1/2 for cGMP): 10 μM genistein, 10 μM lavendustin A, 25 μM erbstatin
T1 sequence (Q00194 1-690): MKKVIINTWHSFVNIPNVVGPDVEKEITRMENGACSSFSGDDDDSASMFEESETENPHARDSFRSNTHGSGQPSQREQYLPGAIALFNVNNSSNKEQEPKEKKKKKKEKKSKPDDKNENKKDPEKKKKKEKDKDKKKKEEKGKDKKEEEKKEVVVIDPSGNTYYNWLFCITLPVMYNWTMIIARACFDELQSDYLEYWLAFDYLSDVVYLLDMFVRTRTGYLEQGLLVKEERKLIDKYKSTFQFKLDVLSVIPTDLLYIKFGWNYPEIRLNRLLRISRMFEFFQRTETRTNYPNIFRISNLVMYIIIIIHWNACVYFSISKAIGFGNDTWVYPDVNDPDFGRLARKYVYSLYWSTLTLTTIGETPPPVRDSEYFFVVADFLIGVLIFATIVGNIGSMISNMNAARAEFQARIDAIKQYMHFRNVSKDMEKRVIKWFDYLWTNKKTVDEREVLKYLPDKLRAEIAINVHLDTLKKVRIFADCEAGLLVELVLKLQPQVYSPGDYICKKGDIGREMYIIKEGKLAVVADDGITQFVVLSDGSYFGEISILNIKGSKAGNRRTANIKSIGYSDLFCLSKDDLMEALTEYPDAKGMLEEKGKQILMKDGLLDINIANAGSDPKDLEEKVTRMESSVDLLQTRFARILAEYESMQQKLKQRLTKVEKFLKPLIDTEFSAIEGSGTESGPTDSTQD
How it was run: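 Inside-out patches from Xenopus oocytes 2–7 d after injection (vitelline membrane removed), 21–24°C, held at −75 mV. Pipette/bath solution: 115 mM NaCl, 5 mM EGTA, 1 mM EDTA, 10 mM HEPES, pH 7.5. Test compound preapplied 1 min to closed channels (±100 μM erbstatin) at 1 or 10 min after excision, or applied at steady state; then 2 mM cGMP. Currents normalized to Imax; Ki, Hill coefficient and cGMP K1/2 (4–5 cGMP levels) fitted to Hill equation; mean ± SEM.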

[2] = target: T2, rat olfactory CNG channels (Rattus norvegicus, UniProt Q00195); format: biochemical; conditions: n = 10 patches
T2 sequence (Q00195 1-664): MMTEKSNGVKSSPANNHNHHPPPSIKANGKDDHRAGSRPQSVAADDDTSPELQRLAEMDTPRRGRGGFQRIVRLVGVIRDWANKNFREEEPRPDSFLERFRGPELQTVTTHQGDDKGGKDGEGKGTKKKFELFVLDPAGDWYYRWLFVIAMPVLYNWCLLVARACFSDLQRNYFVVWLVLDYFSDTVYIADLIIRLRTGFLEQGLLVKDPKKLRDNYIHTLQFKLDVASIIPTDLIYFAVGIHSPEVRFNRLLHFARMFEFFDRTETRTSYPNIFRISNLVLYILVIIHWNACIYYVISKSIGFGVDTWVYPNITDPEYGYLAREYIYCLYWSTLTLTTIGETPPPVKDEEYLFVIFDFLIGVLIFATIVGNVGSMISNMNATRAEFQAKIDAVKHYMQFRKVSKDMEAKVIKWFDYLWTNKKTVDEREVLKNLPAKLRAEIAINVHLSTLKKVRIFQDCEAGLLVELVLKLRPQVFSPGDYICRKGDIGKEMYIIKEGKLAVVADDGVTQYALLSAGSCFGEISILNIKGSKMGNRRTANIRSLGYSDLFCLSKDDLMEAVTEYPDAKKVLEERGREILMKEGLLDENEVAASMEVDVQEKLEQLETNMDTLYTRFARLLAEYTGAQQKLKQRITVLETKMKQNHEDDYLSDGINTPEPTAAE

[3] = tested on: native CNG channels from salamander rod outer segments; assay: Inside-out patches with native CNG channels from rod outer segments; format: biochemical, tiger salamanders (Ambystoma tigrinum); conditions: 100 μM genistein
rod CNG channel = conditions: ref Fodor et al., 1997a; cited from earlier work
[4] = 100 μM genistein, preexposure 1 min, 2 mM cGMP

O=C(O)c1cc(N(Cc2ccccc2O)Cc2cc(O)ccc2O)ccc1O [lavendustin A]
effect on cGMP sensitivity (K 1/2 for cGMP) ([1]; in the presence of ATP): increase in cGMP sensitivity

O=CN/C=C/c1cc(O)ccc1O [erbstatin]
effect on cGMP sensitivity (K 1/2 for cGMP) ([1]; in the presence of ATP): increase in cGMP sensitivity

O=c1c(-c2ccc(O)cc2)coc2cc(O)cc(O)c12 [genistein]
time course of inhibition [1]: > 30 s
residual current, % of maximal CNG current ([1]; 100 μM genistein with 100 μM erbstatin present): 20%
residual current (fraction of total current with normal rapid activation) [1, 4]: 4.5%
steady state current elicited by cGMP [1, 4]: 40 % of control
residual current, % of maximal CNG current ([1]; 100 μM genistein, without erbstatin): < 5%
voltage dependence of inhibition ([1]; 100 μM genistein, saturating cGMP): voltage-independent
time constant of slow current activation by cGMP ([1]; 100 μM genistein, single exponential fit): 10.6 s
Ki ([1]; K i for genistein inhibition of CNG current activation by cGMP, in the presence of 1 mM ATP): 10.6 ± 1.3 µM
Ki ([1]; apparent affinity of genistein for the rod channel, closed to activated channels): 5 to 80 µM
K i values at 1 versus 10 min after patch excision ([1]; closed channels, residual current): do not differ
extent of inhibition of steady state (fully activated) CNG current ([1]; high genistein concentrations (e.g., 1 mM)): incomplete
Hill coefficient for genistein inhibition ([1]; in the absence of ATP): 1.9 ± 0.2
effect on cGMP sensitivity (K 1/2 for cGMP) ([1]; in the absence of ATP): no effect
Hill coefficient for genistein inhibition ([1]; in the presence of ATP): 2.0 ± 0.2
effect on cGMP sensitivity (K 1/2 for cGMP) ([1]; in the presence of ATP): increase in cGMP sensitivity
inhibition at 100 µM ([1]; read-out: inhibition of closed channels, 100 μM genistein, without erbstatin): > 95%
extent of inhibition of closed channels ([1]; saturating genistein (>100 μM)): complete inhibition
time constant of inhibition of closed CNG channels ([1]; single exponential fit, data not shown): 8.9 s
time required to recover from genistein inhibition ([1]; unpublished observations): > 60 s
effect on rat olfactory CNG channels [2]: no effect
effect on cGMP-activated current of native channels [3]: reduced the magnitude of the cGMP-activated current and slowed the activation kinetics

O=c1c(-c2ccc(O)cc2)coc2cc(O)ccc12 [daidzein]
effect on rod CNG channels (maximal current) ([1]; saturating cGMP): no effect
effect on rat olfactory CNG channels [2]: no effect

CCCCNc1ccc(C(=O)OCCN(C)C)cc1 [tetracaine]
time of block (rod CNG channel): < 100 ms
